Data published in publication PMC9298258 (Clinical Pharmacology and Therapeutics, 2021).
Values belong to the molecule of their own block, whether it stands above or below them.

How the values were obtained:
[1] = tested on: patients with RA; conditions: cited from earlier work
[2] = tested on: murine collagen–induced arthritis model; conditions: cited from earlier work
[3] = Plasma PK of tirabrutinib in two phase I studies; format: in vivo; conditions: human, oral
[4] = cited from earlier work
[5] = molecular target: BTK (Homo sapiens, UniProt Q06187); test: BTK occupancy test in peripheral blood mononuclear cells; format: in vivo
Procedure, shortened: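 PBMC BTK occupancy measured by duplexed homogeneous TR-FRET, reading free and total BTK in the same well. LLOQ was 12 ng/mL; baselines below it were excluded. Study #1 used days 8 and 17, with day-8 predose as baseline. Study #2 sampled at baseline, days 1–7 and up to 120 h post-last-dose, or at PK timepoints. Covalent binding model with BTK-synthesis feedback (ksyn); NONMEM FOCE-I; bootstrap.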

[6] = tested on: subjects with RA; test: Exploratory efficacy in study #2, part B; format: in vivo, human; conditions: 20 mg q.d.
Procedure, shortened: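 RA subjects in phase I part B were assessed at day 1 predose, week 2 and week 4. End points were plasma hsCRP and tender joint count 68 within the ACR core set. Each end point was regressed linearly against model-predicted time above 90% BTK occupancy over a 24-hour dosing interval.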

[7] = Population PK model; format: in vivo, human
Procedure, shortened: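 Plasma drug was measured by validated LC-MS/MS with an isotopically labeled internal standard (LLOQ 1.0 ng/mL). Pooled data came from healthy and RA subjects in two phase I studies. The model was two-compartment with first-order absorption, lag time and relative bioavailability, with IIV on CL/F, Vc/F and ka. Fitting used NONMEM FOCE-I. Covariates were screened on CL/F, Vc/F and ka, and bootstrap gave CIs.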

[8] = bootstrap (N = 1000) final model median estimate
[9] = final PopPK model estimate (RSE%)

Chain of BTK (Q06187 whole entry): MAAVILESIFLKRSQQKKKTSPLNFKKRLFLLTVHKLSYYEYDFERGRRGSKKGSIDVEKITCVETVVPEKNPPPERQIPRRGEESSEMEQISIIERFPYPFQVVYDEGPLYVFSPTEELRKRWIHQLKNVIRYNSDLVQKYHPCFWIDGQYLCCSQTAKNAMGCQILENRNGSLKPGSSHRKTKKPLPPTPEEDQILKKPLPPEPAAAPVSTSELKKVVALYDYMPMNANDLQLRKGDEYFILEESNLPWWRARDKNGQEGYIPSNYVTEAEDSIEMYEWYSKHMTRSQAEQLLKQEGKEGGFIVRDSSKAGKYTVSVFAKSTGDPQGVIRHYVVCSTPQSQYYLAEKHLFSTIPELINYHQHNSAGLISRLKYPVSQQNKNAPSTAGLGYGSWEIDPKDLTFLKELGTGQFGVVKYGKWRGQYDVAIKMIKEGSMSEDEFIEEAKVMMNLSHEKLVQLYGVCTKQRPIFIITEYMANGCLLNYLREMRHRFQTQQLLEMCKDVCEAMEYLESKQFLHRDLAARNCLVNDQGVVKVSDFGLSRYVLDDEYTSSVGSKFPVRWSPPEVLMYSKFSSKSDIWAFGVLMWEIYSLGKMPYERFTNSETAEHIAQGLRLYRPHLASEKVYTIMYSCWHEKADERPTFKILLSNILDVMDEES

SMILES: C[C@H]1CN(C2COC2)CCN1c1ccc(Nc2cc(-c3ccnc(N4CCn5c(cc6c5CC(C)(C)C6)C4=O)c3CO)cn(C)c2=O)nc1 [fenebrutinib]
efficacy in moderate-to-severe RA [1]: comparable with adalimumab
BTK inhibition achieved by the efficacious doses ([1]; subjects with RA): 90%

SMILES: C=CC(=O)Nc1cccc(Nc2nc(Nc3ccc(OCCOC)cc3)ncc2F)c1 [spebrutinib]
disease markers in patients with active RA [1]: reduce disease markers

half-life [3]: 6.2 to 7.3 h
Feedback rate constant on protein synthesis from BTK inhibition, ksyn [5, 8]: -0.0290 h⁻¹
Feedback rate constant on protein synthesis from BTK inhibition, ksyn ([5]; final PK/PD model estimate (RSE%)): −0.0301 (59) h^−1
Absorption lag time [7, 8]: 0.465 h
Absorption rate constant, ka [7, 8]: 0.811 h⁻¹
Apparent oral clearance, CL/F [7, 8]: 62.5 L/h
Apparent oral volume, Vc/F [7, 8]: 357 L
IIV of CL/F [7, 8]: 27.1%
IIV of Vc/F [7, 8]: 53.7%
IIV of ka [7, 8]: 89.6%
Influence of age on ka [7, 8]: –1.74
Absorption lag time [7, 9]: 0.465 (1) h
Absorption rate constant, ka [7, 9]: 0.800 (14) h^−1
Apparent oral clearance, CL/F [7, 9]: 62.6 (4) L/h
Apparent oral volume, Vc/F [7, 9]: 357 (7) L
IIV of ka [7, 9]: 93.4 (13) %
Influence of age on ka ([7]; final PopPK model estimate (RSE%), covariate exponent): –1.74 (26)
SMILES: CC#CC(=O)N1CC[C@@H](n2c(=O)n(-c3ccc(Oc4ccccc4)cc3)c3c(N)ncnc32)C1 [tirabrutinib, Tirabrutinib]
arthritis severity and bone damage [2]: dose‐dependent inhibition
dose proportionality of pharmacokinetics ([4]; 20-to-320 mg dose range): dose‐proportional
tolerability ([4]; patients with B-cell malignancies, 20 to 480 mg q.d.): generally well‐tolerated
absorption following oral administration ([4]; phase I dose escalation study): rapidly absorbed
BTK suppression after multiple dosing ([5]; model and observed fBTK): maintained through a 24‐hour dosing interval
change in TJC68 ([6]; week 4 visit): small numerical decrease
change in hsCRP levels ([6]; week 4 visit): small numerical decrease
effects on disease-related outcomes ([6]; exploratory efficacy analysis): modest effects
